# Results collected from several papers.
# Compare with care: the assays were run in different laboratories.
# Organism: Staphylococcus aureus
# Read-out: microbial growth
Structure (SMILES),technique,strain,time,notes,MIC
CC1=NN(CNc2ccc(O)cc2)C(=O)C1=NNn1c(-c2ccccc2)nc2ccccc2c1=O,broth dilution,,24 h,,53.5 µM
CC[C@H]1OC(=O)[C@H](C)[C@@H](O[C@H]2C[C@@](C)(OC)[C@@H](O)[C@H](C)O2)[C@H](C)[C@@H](O[C@@H]2O[C@H](C)C[C@H](N(C)C)[C@H]2O)[C@](C)(O)C[C@@H](C)C(=O)[C@H](C)[C@@H](O)[C@]1(C)O,,147,,clinical isolate,37.5 µM
CN[C@H](CC(C)C)C(=O)N[C@H]1C(=O)N[C@@H](CC(N)=O)C(=O)N[C@H]2C(=O)N[C@H]3C(=O)N[C@H](C(=O)N[C@H](C(=O)O)c4cc(O)cc(O)c4-c4cc3ccc4O)[C@H](O)c3ccc(c(Cl)c3)Oc3cc2cc(c3O[C@@H]2O[C@H](CO)[C@@H](O)[C@H](O)[C@H]2O[C@H]2C[C@](C)(N)[C@H](O)[C@H](C)O2)Oc2ccc(cc2Cl)[C@H]1O,broth dilution,MRSA,,,0.5 µg/mL
O=C(Nc1ccc(Cl)c(C(F)(F)F)c1)N1CCc2ccccc2C1,,NCTC8325,24 h,,30 µM
C/C=C(\C)c1cc(O)c(C)c(OC(=O)c2c(C)cc(O)c(Cl)c2O)c1,broth dilution,ATCC29213,,,8 µg/mL
CC(C)Oc1c(N)ccc(C(=O)Nc2ccc(C(=O)N[C@@H](CC(N)=O)C(=O)Nc3ccc(C(=O)Nc4ccc(C(=O)Nc5ccc(C(=O)O)cc5)c(O)c4OC(C)C)cc3)cc2)c1O,,ATCC29213,,,> 64 µg/mL
CC1(C)S[C@@H]2[C@H](NC(=O)[C@H](N)c3ccccc3)C(=O)N2[C@H]1C(=O)O,broth dilution,ATCC29213,,,1 µg/mL
CN(C)[C@@H]1C(O)=C(C(N)=O)C(=O)[C@@]2(O)C(O)=C3C(=O)c4c(O)cccc4[C@@](C)(O)[C@H]3C[C@@H]12,,156,,clinical isolate,0.15 µM
O=c1[nH]cc(F)c(=O)[nH]1,broth dilution,,24 h,,1 µg/mL
COc1c(C)c(OC(=O)c2ccc(C)cc2)c(C)c(O)c1C(=O)/C=C/c1ccccc1,broth dilution,ATCC25923,,,5000 µg/mL
COc1cc2c(Nc3ccc(NC(=O)c4ccccc4)cc3)ncnc2cc1OCCCN1CCOCC1,,NCTC8325,,,> 30 µM
C/C=C(\C)c1cc(O)c(C)c(OC(=O)c2c(C)c(Cl)c(O)c(Cl)c2O)c1,broth dilution,CCARM3090,,,4 µg/mL
Cc1ccc2cccc(C(=O)O)c2c1,,,,,> 128 µg/mL
c1ccc2[nH]c(-c3ccc4c(c3)OCO4)nc2c1,broth dilution,ATCC29213 MSSA,,,128 µg/mL
CNC(=O)c1cc(Oc2ccc(NC(=O)Nc3ccc(C)cc3)cc2)ccn1,,NCTC8325,,,> 100 µM
CC1(C)S[C@@H]2[C@H](NC(=O)[C@H](N)c3ccccc3)C(=O)N2[C@H]1C(=O)O,broth dilution,,,,0.02 µg/mL
CSc1nc(Cl)cc(Sc2nnc(-c3cc(C(F)(F)F)cc(C(F)(F)F)c3)[nH]2)n1,,83254,,,2.1 µM
COc1ccc(NCc2ccc(Oc3ccccn3)cc2)cc1,,,,,> 3.1 µg/mL
C=CCn1c(-c2ccc([N+](=O)[O-])cc2)nc2ccccc21,broth dilution,ATCC29213 MSSA,,,32 µg/mL
C/C=C(\C)c1cc(OC(=O)c2c(C)c(Cl)c(O)c(Cl)c2O)c(C)c(O)c1C(=O)O,broth dilution,16162,,,64 µg/mL
O=C1NC(=S)N/C1=C\c1ccc(-c2ccc(N(c3ccccc3)c3ccccc3)cc2)cc1,broth dilution,ATCC6538,,,> 1000 µg/mL
CC(C)Oc1c(NC(=O)c2ccc(NC(=O)[C@H](CC(N)=O)NC(=O)c3ccc(NC(=O)c4ccc(C#N)cc4)cc3)cc2)ccc(C(=O)NC2CCNCC2)c1O,,ATCC29213,,,> 64 µg/mL
Cc1ccc2nc(-c3ccc(F)cc3)[nH]c2c1,broth dilution,ATCC29213 MSSA,,,64 µg/mL
O=C(Cc1cc(O)c(O)c(O)c1)NCCCCCCCC[P+](c1ccccc1)(c1ccccc1)c1ccccc1.[Br-],broth dilution,ATCC43300 MRSA,18 h,,> 32 µg/mL
Cc1ccc2nc(-c3cccnc3)[nH]c2c1,broth dilution,ATCC29213 MSSA,,,64 µg/mL
CC(C)Oc1c(NC(=O)c2ccc(NC(=O)[C@H](CC(N)=O)NC(=O)c3ccc(NC(=O)c4ccc(S(C)(=O)=O)cc4)cc3)cc2)ccc(C(=O)Nc2ccc(C(=O)O)cc2)c1O,,ATCC29213,,,> 64 µg/mL
Cc1ccc2nc(-c3c(F)cccc3Cl)[nH]c2c1,broth dilution,ATCC29213 MSSA,,,64 µg/mL
CSc1nc2nnnc(O)c2s1,,,,,> 128 µg/mL
Cc1c(CN(C)C(=O)/C=C/c2cnc3c(c2)CC(NC(=O)OC(C)(C)C)C(=O)N3)oc2ccccc12 (stereo not shown),broth dilution,ATCC29213,,,0.016 µg/mL
Brc1ccc(NCc2ccc(Oc3ccccn3)cc2)cc1,,,,,> 6.2 µg/mL
O=C(COC(=O)c1n[nH]c2ccccc12)Nc1ccc(N2CCCCC2)cc1,,,,,> 128 µg/mL
CCn1cc(C(=O)O)c(=O)c2cc(F)c(N3CCNCC3)cc21,broth dilution,ATCC6538,,,2 µM
COc1cccc2cc(-c3nc([C@H]4CC[C@H](C(=O)O)CC4)n4ncnc(N)c34)[nH]c12,,NCTC8325,,,> 30 µM
CCCC(=O)Oc1c(C)c(O)c(C(=O)/C=C/c2ccccc2)c(OC)c1C,broth dilution,ATCC25923,,,> 5000 µg/mL
CCCCCCC#Cc1cncc(-c2nnc(SCc3ccc(C#N)cc3)n2C)c1,,MRSA,,drug-resistant strain,≥ 20 µg/mL
C[S+]([O-])c1ccc(-c2nc(-c3ccc(F)cc3)c(-c3ccncc3)[nH]2)cc1 (stereo not shown),,NCTC8325,,,> 30 µM
CC(C)Oc1c(NC(=O)c2ccc(NC(=O)[C@H](CC(N)=O)NC(=O)c3ccc(-c4nn[nH]c4-c4ccc(C#N)cc4)cc3)cc2)ccc(C(=O)Nc2ccc(C(=O)O)cc2)c1O,,ATCC29213,,,> 64 µg/mL
CNC(=O)c1nn(C)c2c1C(C)(C)Cc1cnc(Nc3ccc(N4CCN(C)CC4)cc3)nc1-2,,NCTC8325,,,> 30 µM
O=C(CCCN1CCC(O)(c2ccc(Cl)cc2)CC1)c1ccc(Br)cc1,,,,,> 128 µg/mL
C[n+]1c(/C=C/c2c[nH]c3ccccc23)cc(/C=C2\Sc3ccccc3N2CCCN2CCCC2)c2ccccc21.[I-],broth dilution,ATCCBAA44,,,4 µg/mL
O=C1NC(=S)S/C1=C\c1c2ccccc2c(-c2ccc(N(c3ccccc3)c3ccccc3)cc2)c2ccccc12,broth dilution,ATCC43300,,,> 1000 µg/mL
CC(=O)NC[C@H]1CN(c2ccc(N3CCOCC3)c(F)c2)C(=O)O1,broth dilution,MRSA NRS383 USA200,,drug-resistant strain,2 µg/mL
C/C=C(\C)c1cc(OC(=O)c2c(O)c(C)c(O)c(Cl)c2/C(C)=C/C)c(C)c(O)c1C(=O)O,broth dilution,6917,,,> 64 µg/mL
C[C@@H](O)[C@H]1C(=O)N2C(C(=O)O)=C(SCCN=CN)C[C@H]12,broth dilution,KCTC1621,16 h,,8 µM
O=C(Nc1ccc2c(c1)OC(F)(F)O2)Nc1ccc(Cl)c(C(F)(F)F)c1,,NCTC8325,,,0.3 µM
Cc1ccc(C)n1-c1ccc(-c2nnc(-c3cccc([N+](=O)[O-])c3)[nH]2)cc1,broth dilution,ATCC11632,18 h,,8 µg/mL
Cc1ccc2nc(-c3ccc(Cl)c(Cl)c3)[nH]c2c1,broth dilution,ATCC29213 MSSA,,,16 µg/mL
Nc1ncnc2c1c(-c1cnc3[nH]ccc3c1)nn2C1CCCC1,,NCTC8325,,,> 30 µM
CC(C)Oc1c(NC(=O)c2ccc(NC(=O)[C@H](CC(N)=O)NC(=O)c3ccc(CNC(=O)c4ccc(C#N)cc4)cc3)cc2)ccc(C(=O)Nc2ccc(C(=O)O)cc2)c1O,,ATCC29213,,,> 64 µg/mL
O=C(Nc1ccccc1F)c1ccccc1O,broth dilution,ATCC29213,,,32 µg/mL
O=C(O)c1cn(C2CC2)c2cc(N3CCNCC3)c(F)cc2c1=O,broth dilution,ATCC6538,,,0.24 µg/mL
CC(C)Oc1c(NC(=O)c2ccc(NC(=O)[C@H](CC(N)=O)NC(=O)c3ccc(NC(=O)c4ccc(C#N)cc4)cc3)cc2)ccc(C(=O)N[C@@H]2CONC2=O)c1O,,ATCC29213,,,> 64 µg/mL
CC1=NN(CNc2ccccc2)C(=O)C1=NNn1c(-c2ccccc2)nc2ccccc2c1=O,broth dilution,,24 h,,221 µM
Cc1ccc2nc(-c3ccc(F)cc3)n(Cc3ccccc3)c2c1,broth dilution,ATCC29213 MSSA,,,64 µg/mL
O=C(O)CN1C(=O)/C(=C/c2ccc(-c3ccc(N(c4ccccc4)c4ccccc4)cc3)c3ccccc23)SC1=S,broth dilution,ATCC6538,,,1000 µg/mL
Cc1ccc(C)n1-c1ccc(-c2nnc(-c3ccc(N(C)C)cc3)[nH]2)cc1,broth dilution,ATCC11632,18 h,,8 µg/mL
COc1ccc(-c2nc3ccccc3n2Cc2ccccc2)cc1OC,broth dilution,ATCC29213 MSSA,,,4 µg/mL
O=C1NC(=S)S/C1=C\c1ccc(-c2ccc(N(c3ccccc3)c3ccccc3)cc2)cc1,broth dilution,ATCC25923,,,250 µg/mL
